# Publication PMC10499406 (Clinical and Translational Science, 2023)
# Like-named read-outs stand apart in the source and are kept apart here.
# Key:
# clinical [1] = conditions: human, in vivo, 600 mg, fasted period, n = 8, mean
# [2] = for C min: steady‐state (day 7), n = 6, mean
# CYP3A4 [3] = test: In vitro CYP3A4 induction assays and preliminary PBPK modeling; format: in vitro ADME; conditions: unpublished data
# clinical [4] = conditions: human, in vivo, n = 6, mean; for AUC: AUC0–tau; for Cmax: C max
# [5] = Safety: adverse events and laboratory findings in healthy volunteers; format: in vivo, human
# Summary of the method: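 Healthy volunteers receiving at least one dose of study drug formed the safety population. End points were incidence and severity of AEs, and baseline changes in vital signs, clinical laboratory tests and 12-lead ECG. DDI stage: one cohort of nine, test compound given fasted with co-administered midazolam. Other stages: single oral 150–1800 mg; 300 or 900 mg b.i.d.; 600 mg fasted then after high-fat meal.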
# clinical [6] = conditions: human, in vivo, po
# [7] = for DN AUC0–last / CL/F: SAD, fasted, n = 6, mean
# human whole blood = conditions: cited from earlier work
# [8] = cynomolgus monkey, 4‐week study; cited from earlier work
# IL‐1β = test: Ex vivo LPS/ATP stimulation of whole blood from participants: IL‐1β production; format: cell-based, human; conditions: for maximum mean inhibition of IL‐1β production: relative to baseline
# Summary of the method: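 Whole blood from participants was drawn predose and at postdose timepoints. MAD dosing was oral 300 or 900 mg b.i.d. on days 1–6 plus one morning dose on day 7, fasted. Blood was stimulated ex vivo with an LPS plus ATP cocktail. Secreted IL-1β was the mean of two technical replicates. Inhibition = [1−(postdose/predose stimulated level)]×100%. IC90 came from a sigmoid Emax fit against time-matched plasma drug levels (HPLC-MS/MS).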
# CYP3A4 [9] = conditions: in vivo
# Urinary PK = format: in vivo, human; conditions: multiple b.i.d. dosing (MAD)
# IL‐18 = test: Ex vivo LPS/ATP stimulation of whole blood from participants: IL‐18 production; format: cell-based, human
# [10] = cited from earlier work
# [11] = 600 mg, high‐fat vs fasted
# [12] = 300 mg, MAD 300 mg b.i.d., first dose (day 1)
# [13] = 300 mg, MAD 300 mg b.i.d., steady‐state (day 7)
# [14] = 900 mg, MAD 900 mg b.i.d., first dose (day 1)
# [15] = 900 mg, MAD 900 mg b.i.d., steady‐state (day 7)
# [16] = single 150‐mg, 450‐mg and 900‐mg doses
# [17] = single doses of 600 mg, both fasted and high‐fat periods
smiles,measurement,setting,value
"CN[C@@H]1COc2c(S(=O)(=O)NC(=O)Nc3c4c(cc5c3CCC5)CCC4)cnn2C1 [GDC‐2394, (S)‐N‐((1,2,3,5,6,7‐hexahydro‐s‐indacen‐4‐yl)carbamoyl)‐6‐(methylamino)‐6,7‐dihydro‐5H‐pyrazolo[5,1‐b][1,3]oxazine‐3‐sulfonamide]",Cmax,"clinical [1]; C max, FE 600 mg single dose",28000 ng/mL
same,half-life,"clinical [1]; T 1/2, FE 600 mg single dose",5.3 h
same,C min,[2]; MAD 300 mg b.i.d.,1820 ng/mL
same,C min,[2]; MAD 900 mg b.i.d.,9080 ng/mL
same,"interindividual variability of PK parameters, %CVs",[2]; MAD stage,less than 50%
same,likely achievement of steady‐state,"[2]; MAD, both cohorts, from trough concentrations",≤ 2 days
same,accumulation ratios for Cmax and AUC0–tau,"[2]; both MAD cohorts (300 and 900 mg b.i.d.), steady‐state vs day 1",~ 1
same,CYP3A4 induction potential,CYP3A4 [3],mild‐to‐moderate
same,AUC,clinical [4]; [12],82 µg·h/mL
same,AUC,clinical [4]; [13],92.2 µg·h/mL
same,Cmax,clinical [4]; [12],15300 ng/mL
same,Cmax,clinical [4]; [13],16400 ng/mL
same,AUC,clinical [4]; [14],301 µg·h/mL
same,AUC,clinical [4]; [15],327 µg·h/mL
same,Cmax,clinical [4]; [14],52700 ng/mL
same,Cmax,clinical [4]; [15],51000 ng/mL
same,participants with events consistent with hepatic injury,"[5]; DDI stage, after completion of GDC‐2394 dosing",Three
same,time to recovery from severe DILI,"[5]; DDI stage, both participants",≤ 3 months
same,total number of events considered related to study treatment,"[5]; DDI stage, n = 9",14
same,peak elevation of ALT,"[5]; MAD 900 mg b.i.d., one subject, day 14",1.67 × the upper limit of normal [ULN]
same,Subjects with at least one AE leading to dose modification/interruption,"[5]; MAD, all GDC‐2394 (n = 12)",0
same,Subjects with at least one AE leading to withdrawal from treatment,"[5]; MAD, all GDC‐2394 (n = 12)",0
same,Subjects with at least one AE with fatal outcome,"[5]; MAD, all GDC‐2394 (n = 12)",0
same,Subjects with at least one grade 3–5 AE (at greatest intensity),"[5]; MAD, all GDC‐2394 (n = 12)",0
same,Subjects with at least one related AE,"[5]; MAD, all GDC‐2394 (n = 12)",4 (33.3%)
same,Subjects with at least one related serious AE,"[5]; MAD, all GDC‐2394 (n = 12)",0
same,Subjects with at least one serious AE,"[5]; MAD, all GDC‐2394 (n = 12)",0
same,Total number of AEs,"[5]; MAD, all GDC‐2394 (n = 12)",18
same,Total number of deaths,"[5]; MAD, all GDC‐2394 (n = 12)",0
same,Total number of subjects with at least one AE,"[5]; MAD, all GDC‐2394 (n = 12)",8 (66.7%)
same,Total number of subjects withdrawn from study due to an AE,"[5]; MAD, all GDC‐2394 (n = 12)",0
same,Subjects with at least one AE leading to dose modification/interruption,"[5]; SAD, all GDC‐2394 (n = 24)",0
same,Subjects with at least one AE leading to withdrawal from treatment,"[5]; SAD, all GDC‐2394 (n = 24)",0
same,Subjects with at least one AE with fatal outcome,"[5]; SAD, all GDC‐2394 (n = 24)",0
same,Subjects with at least one grade 3–5 AE (at greatest intensity),"[5]; SAD, all GDC‐2394 (n = 24)",0
same,Subjects with at least one related AE,"[5]; SAD, all GDC‐2394 (n = 24)",6 (25.0%)
same,Subjects with at least one related serious AE,"[5]; SAD, all GDC‐2394 (n = 24)",0
same,Subjects with at least one serious AE,"[5]; SAD, all GDC‐2394 (n = 24)",0
same,Total number of AEs,"[5]; SAD, all GDC‐2394 (n = 24)",22
same,Total number of deaths,"[5]; SAD, all GDC‐2394 (n = 24)",0
same,Total number of subjects with at least one AE,"[5]; SAD, all GDC‐2394 (n = 24)",14 (58.3%)
same,Total number of subjects withdrawn from study due to an AE,"[5]; SAD, all GDC‐2394 (n = 24)",0
same,half-life,clinical [6],4.1 to 8.6 h
same,AUC(0-t),clinical [6]; 150 mg,53.5 µg·h/mL
same,Cmax,clinical [6]; 150 mg,8110 ng/mL
same,Tmax,clinical [6]; 150 mg,2.1 h
same,Vd/F,clinical [6]; 150 mg,16.7 L
same,half-life,clinical [6]; 150 mg,4.1 h
same,AUC(0-inf),clinical [6]; 450 mg,138 µg·h/mL
same,AUC(0-t),clinical [6]; 450 mg,138 µg·h/mL
same,Cmax,clinical [6]; 450 mg,22900 ng/mL
same,Tmax,clinical [6]; 450 mg,2 h
same,Vd/F,clinical [6]; 450 mg,30.2 L
same,half-life,clinical [6]; 450 mg,5.8 h
same,AUC(0-inf),clinical [6]; 900 mg,317 µg·h/mL
same,AUC(0-t),clinical [6]; 900 mg,317 µg·h/mL
same,Cmax,clinical [6]; 900 mg,50400 ng/mL
same,Tmax,clinical [6]; 900 mg,2 h
same,Vd/F,clinical [6]; 900 mg,34.9 L
same,half-life,clinical [6]; 900 mg,6.8 h
same,AUC(0-inf),clinical [6]; 1800 mg,739 µg·h/mL
same,AUC(0-t),clinical [6]; 1800 mg,738 µg·h/mL
same,Cmax,clinical [6]; 1800 mg,101000 ng/mL
same,Tmax,clinical [6]; 1800 mg,4 h
same,Vd/F,clinical [6]; 1800 mg,32.1 L
same,half-life,clinical [6]; 1800 mg,8.6 h
same,observed AUC relative to the preclinical prediction,[7]; 150‐mg starting dose,approximately three‐fold
same,DN AUC0–last,[7]; single oral 150 mg,356 ng·h/mL/mg
same,CL/F,[7]; single oral 450 mg,3390 mL/h
same,DN AUC0–last,[7]; single oral 450 mg,307 ng·h/mL/mg
same,CL/F,[7]; single oral 900 mg,3040 mL/h
same,DN AUC0–last,[7]; single oral 900 mg,352 ng·h/mL/mg
same,CL/F,[7]; single oral 1800 mg,2590 mL/h
same,DN AUC0–last,[7]; single oral 1800 mg,410 ng·h/mL/mg
same,increases in systemic exposure with dose (dose‐normalized Cmax and AUC0–last),[7]; single oral doses 150–1800 mg,approximately dose proportional
same,"apparent clearance, range of mean values",[7]; single oral doses across 150–1800 mg,2590 to 3390 mL/h
same,in vitro human whole blood IC90,human whole blood,0.639 µg/mL
same,IC90,human whole blood; read-out: in vitro human whole blood IC90,1480 nM
same,no‐observed‐adverse‐effect level (NOAEL),[8],600 mg/kg/day
same,mean inhibition of IL‐1β production sustained over the 7‐day dosing period,IL‐1β; 300 mg b.i.d.,greater than 95%
same,mean inhibition of IL‐1β production sustained over the 7‐day dosing period,IL‐1β; 900 mg b.i.d.,greater than 99%
same,IC90,"IL‐1β; Homo sapiens, read-out: estimated plasma IC90 for IL‐1β inhibition",~2500 nM
same,maximum mean inhibition of IL‐1β production,IL‐1β; single 150‐mg dose,greater than 97%
same,time for which maximum mean IL‐1β inhibition was sustained,IL‐1β; [16],~ 8 h
same,maximum mean inhibition of IL‐1β production,IL‐1β; single 450‐mg dose,greater than 97%
same,maximum mean inhibition of IL‐1β production,IL‐1β; single 900‐mg dose,greater than 99%
same,mean inhibition of IL‐1β production,IL‐1β; single dose of 1800 mg,greater than or equal to 99%
same,time for which mean IL‐1β inhibition was sustained,IL‐1β; single dose of 1800 mg,~ 24 h
same,mean inhibition of IL‐1β production,IL‐1β; [17],greater than 99%
same,time for which mean IL‐1β inhibition was sustained,IL‐1β; [17],8 h
same,CYP3A4 induction potential / impact on systemic exposure of midazolam and 1‐hydroxymidazolam,CYP3A4 [9]; human,minimal CYP3A4 induction potential
same,CYP3A4 induction potential / impact on systemic exposure of midazolam and 1‐hydroxymidazolam,CYP3A4 [9],did not have an apparent impact
same,"mean fraction of drug excreted in urine 0 to 12 h postdose on day 7, range",Urinary PK,12.3% to 14.8
same,mean inhibition of IL‐18 production across most of the 7‐day dosing period,IL‐18; 900‐mg b.i.d.,greater than 99%
same,IC90,"IL‐18; Homo sapiens, read-out: estimated plasma IC90 for IL‐18 inhibition",~2500 nM
same,inhibition of IL‐18 production (in words),IL‐18; all SAD cohorts,Near‐complete or complete inhibition
same,time for which IL‐18 inhibition was sustained,IL‐18; [16],~ 8 h
same,time for which IL‐18 inhibition was sustained,IL‐18; single 1800‐mg dose,~ 24 h
same,blood:plasma ratio,[10],0.6
same,decrease of AUC0–inf with a high‐fat meal,[11],14%
same,decrease of AUC0–last with a high‐fat meal,[11],14%
same,decrease of Cmax with a high‐fat meal,[11],~ 16%
